The source made the active and inactive calls. The rule behind the calls is not given here.

Assay [1] has as its target D(3) dopamine receptor (Homo sapiens, UniProt P35462). Kind of assay: Displacement of [3H]spiperone from human D3 receptor expressed in CHO cells. It is filed as cell-based. In short, it runs like this: (§1)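 Competition binding against [3H]spiperone on cloned human receptors (D2long, D2short, D3, D4.4) stably expressed in CHO cells. Ki values were taken from two to four independent experiments, each run in triplicate.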
Background: Displacement assays read how much labelled ligand stays bound in the presence of the test substance.

Assay [2] can be described thus: Displacement of [3H]ketanserin from 5-HT2 in pig cerebral cortex. It is filed as tissue-based, Sus scrofa.
Assay [3] addresses T1, D(2) dopamine receptor (Homo sapiens, UniProt P14416). Kind of assay: Displacement of [3H]spiperone from human D2short receptor expressed in CHO cells. The assay is classed as cell-based. The method, boiled down:
as §1

The target of assay [4] is T1, D(2) dopamine receptor. Put plainly: Displacement of [3H]spiperone from human D2long receptor expressed in CHO cells. The assay is classed as cell-based. In short, it runs like this:
as §1

Assay [5] is described as follows: Displacement of [3H]WAY100635 from 5-HT1A in pig cerebral cortex. The assay is classed as tissue-based, Sus scrofa. In short, it runs like this: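 Porcine cortical membranes were used with selective radioligands: [3H]WAY100635 for 5-HT1A, [3H]ketanserin for 5-HT2 and [3H]prazosin for α1. Ki values were taken from two to four independent experiments, each run in triplicate.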

The target in assay [6] is T2, D(4) dopamine receptor (Homo sapiens, UniProt P21917).
T2 sequence (P21917 whole entry): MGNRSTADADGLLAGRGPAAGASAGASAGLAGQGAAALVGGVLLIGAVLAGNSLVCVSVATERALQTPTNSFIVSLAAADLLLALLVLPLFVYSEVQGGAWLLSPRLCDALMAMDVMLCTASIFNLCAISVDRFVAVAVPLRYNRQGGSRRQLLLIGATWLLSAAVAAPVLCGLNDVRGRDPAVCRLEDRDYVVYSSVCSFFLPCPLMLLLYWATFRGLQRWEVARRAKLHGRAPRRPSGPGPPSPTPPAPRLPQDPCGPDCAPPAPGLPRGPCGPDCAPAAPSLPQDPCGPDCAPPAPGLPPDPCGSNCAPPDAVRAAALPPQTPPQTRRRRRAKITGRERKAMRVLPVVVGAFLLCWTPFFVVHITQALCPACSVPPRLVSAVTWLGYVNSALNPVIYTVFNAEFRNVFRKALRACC
Kind of assay: Displacement of [3H]spiperone from human D4.4 receptor expressed in CHO cells. It is filed as cell-based. In short, it runs like this:
as §1

Assay [7] addresses D(1A) dopamine receptor (Sus scrofa, UniProt P50130). Put plainly: Displacement of [3H]SCH23390 from D1 receptor in pig striatal membrane. The assay is classed as cell membranes, Striatum. In short, it runs like this: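 D1 binding on porcine striatal membrane preparations, displacing the D1-selective antagonist [3H]SCH23390. Ki values were taken from two to four independent experiments, each run in triplicate.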

Assay [8] concerns the target T3, D(4) dopamine receptor (Homo sapiens) (UniProt P21917).
T3 sequence (whole entry): T2 sequence (P21917 whole entry)
Kind of assay: Antagonist activity at human D4.4 receptor expressed in CHO10001 cells assessed as [3H]thymidine incorporation preincubated at 63 nM for 20 hrs before [3H]thymidine addition by mitogenesis assay. It is filed as cell-based. On the technique in general: Uptake of a labelled nucleoside into DNA is a usual measure of proliferation.

In assay [9] the target is T3, D(4) dopamine receptor (Homo sapiens). Kind of assay: Partial agonist activity at human D4.4 receptor expressed in CHO10001 cells assessed as [3H]thymidine incorporation preincubated at 63 nM for 20 hrs before [3H]thymidine addition by mitogenesis assay. The assay is classed as cell-based.

T1 sequence (P14416 whole entry): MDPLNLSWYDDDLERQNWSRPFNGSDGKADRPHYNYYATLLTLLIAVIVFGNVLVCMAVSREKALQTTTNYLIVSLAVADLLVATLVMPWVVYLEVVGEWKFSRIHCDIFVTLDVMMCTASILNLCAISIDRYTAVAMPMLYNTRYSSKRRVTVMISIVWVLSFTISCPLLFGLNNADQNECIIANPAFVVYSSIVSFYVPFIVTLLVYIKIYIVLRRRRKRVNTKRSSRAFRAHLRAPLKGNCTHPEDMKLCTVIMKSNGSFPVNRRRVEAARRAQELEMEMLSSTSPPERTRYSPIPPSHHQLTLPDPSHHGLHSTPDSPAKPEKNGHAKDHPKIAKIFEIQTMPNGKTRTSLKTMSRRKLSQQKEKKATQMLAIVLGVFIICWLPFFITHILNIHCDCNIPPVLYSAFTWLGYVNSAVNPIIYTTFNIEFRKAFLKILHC
Chain of D(3) dopamine receptor (P35462 whole entry): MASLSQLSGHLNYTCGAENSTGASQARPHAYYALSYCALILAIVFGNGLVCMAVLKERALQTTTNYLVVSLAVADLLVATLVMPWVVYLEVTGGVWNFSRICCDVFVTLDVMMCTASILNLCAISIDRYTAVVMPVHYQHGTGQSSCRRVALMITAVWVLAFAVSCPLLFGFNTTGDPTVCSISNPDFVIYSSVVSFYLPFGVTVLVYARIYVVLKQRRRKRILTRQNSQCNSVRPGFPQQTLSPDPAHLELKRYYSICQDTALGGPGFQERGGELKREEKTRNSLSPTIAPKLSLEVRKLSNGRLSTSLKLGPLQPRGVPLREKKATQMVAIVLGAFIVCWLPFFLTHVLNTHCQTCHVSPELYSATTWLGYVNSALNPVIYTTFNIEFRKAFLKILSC
Chain of D(1A) dopamine receptor (P50130 whole entry): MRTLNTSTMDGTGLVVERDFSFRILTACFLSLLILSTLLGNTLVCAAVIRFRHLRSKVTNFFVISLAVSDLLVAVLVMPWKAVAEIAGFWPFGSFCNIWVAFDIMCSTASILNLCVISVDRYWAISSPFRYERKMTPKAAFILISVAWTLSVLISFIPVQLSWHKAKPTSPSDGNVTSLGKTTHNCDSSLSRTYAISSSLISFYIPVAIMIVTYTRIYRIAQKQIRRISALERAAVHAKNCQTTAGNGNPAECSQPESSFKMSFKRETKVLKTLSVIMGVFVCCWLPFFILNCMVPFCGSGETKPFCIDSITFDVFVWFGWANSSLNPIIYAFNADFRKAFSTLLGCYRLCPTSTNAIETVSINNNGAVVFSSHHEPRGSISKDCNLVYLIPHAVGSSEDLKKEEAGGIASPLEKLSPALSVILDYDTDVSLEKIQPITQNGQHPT

Broadly, the Ki is the equilibrium dissociation constant of an inhibitor or competing ligand from its target. High values mean weaker binding, low ones tighter binding. Consider `COc1ccccc1N1CCN(Cc2cn(CCOCCF)nn2)CC1`, for which the inhibition constant Ki in [1] came out at 1700 nM; in assay [2], 27000 nM; in assay [3], 750 nM; in assay [4], 1600 nM; in assay [5], 240 nM; in assay [6] it was 23 nM.
With `COc1ccccc1N1CCN(Cc2cn([C@@H]3O[C@H](CO)[C@@H](O)[C@H](O)[C@H]3F)nn2)CC1`, the Ki in assay [1] is 17000 nM; in [7], 54000 nM; in [2] it was 38000 nM; in assay [3] it was 42000 nM; in [4], 23000 nM; in assay [5], 12000 nM. In [6], this molecule had a Ki of 500 nM.
On to `COc1ccccc1N1CCN(Cc2cn(CCOCCOCCOCCF)nn2)CC1`, for which the Ki in assay [1] stood at 7600 nM; in assay [7] it was 60000 nM; in assay [2], 18000 nM; in [3], 4700 nM; in [4] it was 8300 nM; in assay [5], 770 nM. This molecule gave a Ki in [6] of 680 nM.
On to `COc1ccccc1N1CCN(Cc2cn(-c3ccc(OCCCOC4O[C@H](CO)[C@@H](O)[C@H](O)[C@H]4F)cc3)nn2)CC1` (stereo not given in full), for which the Ki in [1] is 5700 nM; in assay [7] it was 16000 nM; in [2], 7800 nM; in [3], 1500 nM; in [4], 4100 nM; in assay [5], 650 nM. In addition, the Ki in assay [6] was 32 nM.
For `COc1ccccc1N1CCN(Cc2cn(CCOCCOCCF)nn2)CC1`, the inhibitory constant (Ki) in assay [1] turned out to be 5100 nM; in assay [7] it was 30000 nM; in [2] it was 23000 nM; in assay [3] it was 3400 nM; in assay [4] it was 7700 nM; in assay [5] it was 870 nM. This molecule returned a Ki in [6] of 150 nM.
Consider `COc1ccccc1N1CCN(Cc2cn(-c3ccc(OCCOCCOCCF)cc3)nn2)CC1`, for which the inhibition constant (Ki) in assay [1] was 200 nM; in assay [7], 43000 nM; in assay [2] it was 8200 nM; in assay [3] it was 2900 nM; in [4], 2700 nM; in assay [5], 560 nM. In [6], this molecule showed a Ki of 100 nM.
`COc1ccccc1N1CCN(Cc2cn(CCCCCCF)nn2)CC1`: the inhibitory constant (Ki) in assay [1] was found to be 800 nM; in assay [7], 26000 nM; in [2], 6400 nM; in [3] it was 560 nM; in [4] it was 460 nM; in [5] it was 54 nM. Further, the Ki in [6] amounted to 20 nM.
Turning to `COc1ccccc1N1CCN(Cc2cn(-c3ccc(OCCCOCCF)cc3)nn2)CC1`, the Ki in [1] was 2900 nM; in [7], 3600 nM; in [2], 9000 nM; in assay [3] it was 770 nM; in [4], 440 nM; in assay [5] it was 480 nM. For the same molecule, in assay [6], the Ki was 16 nM.
Consider `COc1ccccc1N1CCN(Cc2cn([C@@H]3O[C@H](CF)[C@@H](O)[C@H](O)[C@H]3O)nn2)CC1`, for which the inhibition constant Ki in assay [7] came to 77000 nM; in [3], 51000 nM; in [4], 24000 nM; in assay [5] it was 18000 nM; in assay [6], 340 nM.
Take `COc1ccccc1N1CCN(Cc2cn(-c3ccc(OCCCF)cc3)nn2)CC1`: the Ki in [1] amounted to 2800 nM; in [7] it was 38000 nM; in assay [3], 520 nM; in assay [4], 340 nM; in assay [5], 420 nM; in [6] it was 5.1 nM. Also, the outcome in [8] was Active.
As for `COc1ccccc1N1CCN(Cc2cn(-c3ccc(OCCF)cc3)nn2)CC1`, the inhibitory constant (Ki) in [1] is 17000 nM; in assay [7], 45000 nM; in [2] it was 10000 nM; in [3], 18000 nM; in [4], 1600 nM; in [5] it was 420 nM. In assay [6], this molecule had an inhibitory constant (Ki) of 14 nM. Also, the Activity in [9] worked out at 27%.

The values are drawn from ChEMBL document CHEMBL2440010, “Click chemistry based synthesis of dopamine D4 selective receptor ligands for the selection of potential PET tracers” (Bioorg Med Chem Lett, 2013).
